PRMT1 inh: inhibitors of human PRMT1. AID 652257. inhibition, % at 2.79 µM. hit rate 1.3% among 370,000. Q99873. recombinant PRMT1, activity-based probe fluorescence polarization;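 active means inhibition above about 21% made by adding two undisclosed values, limit read from the data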
mABHD4 FP: ABHD4 (mouse) inhibition, primary FP screen. Q8VD66. purified mABHD4, FP-Rh probe fluorescence polarization. inhibition, % at 8.92 µM. hit rate 0.54% among 370,000. AID 720543;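 active means inhibition exceeding the mean over every tested compound plus 3 SD, cut at about 30% in these data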
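Material: mouse ABHD4 enzyme, wild type; Benchmarks: S159A mutant high control, sample median low control; Buffer or medium: HEPES pH 7.0, NaCl, Pluronic buffer; Signal: fluorescence polarization; Read-out: percent inhibition of probe binding, normalized to plate controls; Timing: pre-incubation 45 min, probe exposure 60 min, at 25 °C; Dosing: 8.92 µM, single dose.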
PAD4 FP inh: inhibitors of human PAD4; Q9UM07; recombinant PAD4, RCA probe fluorescence polarization; inhibition, % at 6.36 µM; hit rate 0.41% among 330,000; AID 485272;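 active means percent inhibition above a cutoff equal to the mean of all tested compounds plus 3 SD, cut at about 15% in these data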
SIAE primary: human SIAE inhibition, primary screen. Q9HAT2. SIAE FP-Rh probe binding, fluorescence polarization. inhibition, % at 9.66 µM. hit rate 0.69% among 370,000;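 active means inhibition above a cutoff: mean of compounds within the control limits plus 3 SD of those, cut at about 17% in these data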
TCR-CD3 inh: blocks the human TCR-CD3 interaction. TAMRA-labeled TCR probe fluorescence, biochemical. hit rate 0.37% among 360,000. inhibition, % at 9.4 µM; in the data active means inhibition above about 19%;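 further: recombinant mutant TCR 2C K166C tagged with TAMRA read by polarization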
HTRA1 inh: HTRA1 (human) protease inhibition; recombinant HTRA1, FP-rhodamine activity-based probe, fluorescence polarization; inhibition, % at 5.96 µM; AID 504803; hit rate 0.5% among 340,000; Q92743; in the data active means inhibition above about 36%
Target sequence (Q92743 whole entry, looked up): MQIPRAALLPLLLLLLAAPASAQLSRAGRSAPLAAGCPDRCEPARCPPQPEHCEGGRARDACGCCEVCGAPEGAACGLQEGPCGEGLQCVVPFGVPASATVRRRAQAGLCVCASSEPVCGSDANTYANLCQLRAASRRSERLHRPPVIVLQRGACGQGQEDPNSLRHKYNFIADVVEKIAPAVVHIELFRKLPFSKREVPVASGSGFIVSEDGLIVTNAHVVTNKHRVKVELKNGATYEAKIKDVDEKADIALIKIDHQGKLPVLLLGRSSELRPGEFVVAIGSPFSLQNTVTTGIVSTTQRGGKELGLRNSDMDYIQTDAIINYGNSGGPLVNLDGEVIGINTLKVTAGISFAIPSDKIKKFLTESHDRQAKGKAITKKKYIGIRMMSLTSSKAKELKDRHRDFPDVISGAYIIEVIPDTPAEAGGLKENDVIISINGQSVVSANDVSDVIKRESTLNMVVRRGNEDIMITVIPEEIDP
PRMT1 inh conf: confirmation of human PRMT1 inhibitors | shares compounds with PRMT1 inh | recombinant His-PRMT1, activity-based probe fluorescence polarization | inhibition, % at 2.79 µM | hit rate 42% among 3,300;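 active means mean inhibition across replicates above the hit cutoff derived for the earlier primary screen, cut at about 22% in these data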
Hits are given with their value; n = inactive; x = not tested or not shown. Compounds with a hit are over-represented: about 2.9% of the library has one in this group of screens.

SMILES	PRMT1 inh	mABHD4 FP	PAD4 FP inh	SIAE primary	TCR-CD3 inh	HTRA1 inh	PRMT1 inh conf
CC(C)Nc1nc(NCCN2CCNC2=O)c2sccc2n1	40	n	x	n	n	x	n
CCOC(=O)c1[nH]c(=S)n(-c2ccccc2)c1C(=O)OCC	48.2	n	x	n	n	n	n
CCCCCCC(=O)N(O)C1CC(=O)N(c2ccc(C)cc2)C1=O (centres undefined)	87.3	n	n	n	n	n	90.9
COCCCN1C(=O)[C@H](CC(=O)N2CCN(C(=O)C3CC3)CC2)[C@]2(C(=O)OC)CCCCC=C12	n	n	x	n	x	x	x
O=S(=O)(c1cccs1)N1CCCc2nc(-c3ccc(F)cc3)ccc21	n	n	x	n	n	x	x
Clc1ccc(OCc2nn3c(C4CCCCC4)nnc3s2)cc1	27.1	n	n	n	n	n	n
CCOC(=O)CSC1=C(C#N)C(=O)NC(c2ccc(OC)cc2)S1 (centres undefined)	35.0	n	n	n	n	n	n
O=C(C1CCN(C2CC(=O)N(c3cccc(Cl)c3)C2=O)CC1)N1CCCCCC1 (centres undefined)	28.9	n	n	n	n	n	n
COCCCNC(=O)[C@@H](Cc1ccccc1)NC(=O)[C@H]1O[C@@H](n2ccc(=O)[nH]c2=O)[C@H](O)[C@@H]1O	n	n	x	n	n	x	x
COC(=O)[C@]12C[C@H](CC(=O)N3CCN(C(=O)c4ccco4)CC3)C(=O)N(Cc3ccco3)C1=C[C@H](C(C)(C)C)O[C@@H]2C	n	n	x	n	x	x	x
N#C/C(=C\c1ccc2c(c1)OCO2)C(N)=S	25	n	n	n	n	x	n
Cc1ccc(NNC(N)=S)cc1Cl	28.0	n	n	n	n	n	n
O=C(Cn1c(=O)n(Cc2ccco2)c(=O)c2c3c(sc21)CCCCC3)c1ccccc1	x	x	n	x	x	n	x
O=C(CSc1nc(NS(=O)(=O)c2ccccc2)cc(=O)[nH]1)Nc1ccccc1Cl	28.5	n	x	n	n	n	n
Brc1ccc(-c2csc3[n+]2CCCCC3)cc1	27.8	n	n	n	n	n	n
Cc1ccc(-c2csc(N)n2)s1	76	n	n	n	n	n	28
Cc1ccc(C(=O)Nc2sc(C)c(C)c2C(=O)c2ccccc2)cc1	51.2	n	n	n	n	n	n
COc1cccc(C2CC=C(C(=O)O)CN2S(=O)(=O)c2ccc(C)cc2)c1 (centres undefined)	n	n	x	n	x	x	x
COc1ccc(N2CSC3=C(C#N)C(c4cccc(OC)c4OC)CC(=O)N3C2)cc1 (centres undefined)	41.2	n	n	n	n	n	68.1
CCCCCCCCN1C(=O)[C@@H](CC(=O)N2CCSCC2)C[C@@]2(C(=O)OC)C1=C[C@H](C(C)C)O[C@@H]2C1CC1	n	n	x	n	x	x	x
O=C(NCc1ccc(Cl)cc1)c1ccc(Cn2cc(C(F)(F)F)ccc2=O)cc1	72	n	n	n	n	n	64
COc1ccc(-c2cc(C(=O)NN=Cc3ccccc3F)[nH]n2)cc1	n	n	x	n	x	x	x
O=C(OC12CCCN(C1)/C(=C/c1ccc(Cl)cc1)C2)c1ccno1 (centres undefined)	n	n	x	n	x	x	x
Cc1ccc(-c2nnc(SCC(=O)c3ccc(O)c(O)c3)n2-c2ccc(Cl)cc2)cc1	n	n	x	n	x	x	x
S=c1nccc(-c2ccc(Cl)cc2)[nH]1	26.3	n	n	n	n	x	26.8
SMILES	PRMT1 inh	mABHD4 FP	PAD4 FP inh	SIAE primary	TCR-CD3 inh	HTRA1 inh	PRMT1 inh conf
CCN1/C(=C/C=C/C=C/C=C/c2sc3ccccc3[n+]2CC)Sc2ccccc21	53.2	n	n	n	n	n	23.1
CC(C)c1ccc(OCCCN2CCC(C(O)(c3ccccc3)c3ccccc3)CC2)cc1	n	n	x	n	n	x	x
O=C(CCN1C(=O)/C(=C/c2ccc(F)cc2)SC1=S)NCCCn1ccnc1	n	n	n	n	n	n	x
CCOC(=O)[C@]12CCCC=C1N(Cc1ccc(OC)cc1)C(=O)[C@@H]2CC(=O)NCC12CC3CC(CC(C3)C1)C2	n	n	x	n	x	x	x
CC(C)[C@H](NC(=O)[C@H](C)NC(=O)OC(C)(C)C)C(=O)N1CCC2CCN(Cc3ccccc3)CC21 (some centres undefined)	n	n	x	n	n	x	x
CCN(CC)C(=O)CSc1ncnc2sccc12	n	n	n	n	n	n	x
N#CC1=C2SCN(Cc3ccco3)CN2C(=O)CC1c1ccc(Cl)cc1 (centres undefined)	32.4	n	n	n	n	n	n
Cc1cccc2nc(CSc3nc4cc([N+](=O)[O-])ccc4s3)cn12	53	n	n	n	n	n	n
O=C1C=CC(=O)N1c1ccc2ccccc2c1	69.9	n	x	n	n	n	90.2
O=C1CCC2(CCC(c3ccccc3)CC2)N1CCO (centres undefined)	n	n	x	n	x	x	x
CN1C(=O)c2ccc(C(=O)NC3CCCCC3)cc2C1=O	n	n	n	n	n	n	x
Clc1ccc(CN2CCN(/N=C/c3ccco3)CC2)cc1	n	n	n	n	n	n	x
C[C@H]1[C@@H](NC(=O)Cc2ccsc2)CC[C@@]23CCCN2C(=O)CCC[C@@H]13	n	n	x	n	x	x	x
CCCCCCCCN1C(=O)[C@@H](CC(=O)NCC2CCCCC2)C[C@@]2(C(=O)OC)C1=C[C@H](COCc1ccccc1)O[C@@H]2C	n	n	x	n	x	x	x
O=C(CN1C(=O)S/C(=C\c2ccc(O)c([N+](=O)[O-])c2)C1=O)Nc1ccc(N2CCOCC2)cc1	n	n	x	n	n	n	x
C=CCOC(=O)/C=C/C(=O)NC(N)=O	76.5	n	n	n	n	n	69.2
CCOc1ccc(N2C(=O)CC(N3CCC(NC(=O)Nc4ccccc4)CC3)C2=O)cc1 (centres undefined)	64.3	n	n	n	n	n	n
Cc1ccc(S(=O)(=O)C=CS(=O)(=O)c2ccc(C)cc2)cc1	90.2	n	x	n	n	n	94.7
O=C(CSc1ccc(Cl)cc1)N1CCN(c2ccc([N+](=O)[O-])cc2Cl)CC1	28	n	n	n	n	n	n
CC(=O)N1CCN(c2ccc(NCc3ccc(C)s3)cc2)CC1	n	n	n	n	n	n	x
COc1ccc2[nH]c(=O)c(CN(Cc3cccs3)C(=S)Nc3cccc(C)c3)cc2c1	n	n	n	n	n	n	x
CC1CCN(C2CC(=O)N(c3ccccc3)C2=O)CC1 (centres undefined)	81	n	n	n	n	n	n
COC(=O)c1ccc(CSc2n[nH]c(=S)s2)o1	27.2	n	n	n	n	n	n

Compound activity as filed in PubChem.
